According to ChEMBL document CHEMBL2331335, “Synthesis of hemslecin A derivatives: a new class of hepatitis B virus inhibitors” (Bioorg Med Chem Lett, 2013):

Columns and labels:
[1] = Selectivity index, ratio of CC50 for human HepG2.2.15 cells to IC50 for HBV infected in human HepG2.2.15 cells assessed as inhibition of viral e antigen production; type: functional
Summary of the method: (§1)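 Selectivity index was calculated as CC50 (HepG 2.2.15 cytotoxicity) divided by IC50 for the given marker (HBV DNA replication, HBeAg or HBsAg), all measured in HepG 2.2.15 cells.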

[2] = Cytotoxicity against human HepG2.2.15 cells; type: cell-based, HepG2 2.2.15
Summary of the method: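 Cytotoxicity was tested in HepG 2.2.15 cells alongside the anti-HBV assay. CC50 was taken as the compound concentration required to destroy 50% of the cells.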

[3] = Selectivity index, ratio of CC50 for human HepG2.2.15 cells to IC50 for HBV infected in human HepG2.2.15 cells assessed as inhibition of viral surface antigen production; type: functional; summary of the method: as §1
[4] = Selectivity index, ratio of CC50 for human HepG2.2.15 cells to IC50 for HBV infected in human HepG2.2.15 cells assessed as inhibition of viral DNA replication; type: functional; summary of the method: as §1
[5] = test system: Hepatitis B virus; test: Antiviral activity against HBV infected in human HepG2.2.15 cells assessed as inhibition of viral e antigen production; type: functional, organism-based; conditions: HepG2 2.2.15
Summary of the method: (§2)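 Assayed in HBV-producing HepG 2.2.15 cells, with tenofovir as positive control. HBsAg, HBeAg and HBV DNA replication were each measured, and IC50 was taken as the compound concentration giving 50% inhibition of the given marker.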

[6] = test system: Hepatitis B virus; test: Antiviral activity against HBV infected in human HepG2.2.15 cells assessed as inhibition of viral DNA replication; type: functional, organism-based; conditions: HepG2 2.2.15; summary of the method: as §2
[7] = test system: Hepatitis B virus; test: Antiviral activity against HBV infected in human HepG2.2.15 cells assessed as inhibition of viral surface antigen production; type: functional, organism-based; conditions: HepG2 2.2.15; summary of the method: as §2

Structure (SMILES)	IC50 [5]	IC50 [6]	IC50 [7]	Ratio CC50/IC50 [1]	CC50 [2]	Ratio CC50/IC50 [3]	Ratio CC50/IC50 [4]
CC(=O)O[C@H]1C[C@@H]2C(=CC[C@@H]3[C@@]2(C)C(=O)C[C@]2(C)[C@@H]([C@@](C)(O)C(=O)CCC(C)(C)OC(C)=O)[C@H](OC(C)=O)C[C@@]32C)C(C)(C)[C@@H]1OC(C)=O	> 807 µM	17.3 µM	> 807 µM		> 807 µM		>46.6
CCC(=O)O[C@H]1C[C@@H]2C(=CC[C@@H]3[C@@]2(C)C(=O)C[C@]2(C)[C@@H]([C@@](C)(O)C(=O)CCC(C)(C)OC(C)=O)[C@H](OC(C)=O)C[C@@]32C)C(C)(C)[C@@H]1OC(=O)CC	> 650 µM	19 µM	> 650 µM		> 650 µM		>34.2
COc1cccc(/C=C/C(=O)O[C@H]2C[C@@H]3C(=CC[C@@H]4[C@@]3(C)C(=O)C[C@]3(C)[C@@H]([C@@](C)(O)C(=O)CCC(C)(C)OC(C)=O)[C@H](OC(=O)/C=C/c5cccc(OC)c5)C[C@@]43C)C(C)(C)[C@@H]2OC(=O)/C=C/c2cccc(OC)c2)c1	> 719 µM	51.2 µM	> 719 µM		> 719 µM		>14
CC(=O)OC(C)(C)CCC(=O)[C@](C)(O)[C@H]1[C@H](O)C[C@@]2(C)[C@@H]3C[C@H]4O[C@@]45[C@@H](C[C@H](O)[C@@H](O)C5(C)C)[C@]3(C)C(=O)C[C@]12C	> 1740 µM	11.6 µM	> 1740 µM		> 1740 µM		>150.5
CC(=O)O[C@H]1C[C@H]2[C@]3(C)C(=O)C[C@]4(C)[C@@H]([C@@](C)(O)C(=O)CCC(C)(C)OC(C)=O)[C@H](OC(C)=O)C[C@@]4(C)[C@@H]3C[C@H]3O[C@]32C(C)(C)[C@@H]1OC(C)=O	> 961 µM	> 961 µM	> 961 µM		> 961 µM		
CCC(=O)O[C@H]1C[C@H]2[C@]3(C)C(=O)C[C@]4(C)[C@@H]([C@@](C)(O)C(=O)CCC(C)(C)OC(C)=O)[C@H](OC(=O)CC)C[C@@]4(C)[C@@H]3C[C@H]3O[C@]32C(C)(C)[C@@H]1OC(=O)CC	> 1670 µM	> 1670 µM	768 µM		> 1670 µM	>2.2	
CCCC(=O)O[C@H]1C[C@H]2[C@]3(C)C(=O)C[C@]4(C)[C@@H]([C@@](C)(O)C(=O)CCC(C)(C)OC(C)=O)[C@H](OC(=O)CCC)C[C@@]4(C)[C@@H]3C[C@H]3O[C@]32C(C)(C)[C@@H]1OC(=O)CCC	401 µM	> 618 µM	> 618 µM	>2	> 618 µM		
COCC(=O)O[C@H]1C[C@H]2[C@]3(C)C(=O)C[C@]4(C)[C@@H]([C@@](C)(O)C(=O)CCC(C)(C)OC(C)=O)[C@H](OC(=O)COC)C[C@@]4(C)[C@@H]3C[C@H]3O[C@]32C(C)(C)[C@@H]1OC(=O)COC	592 µM	> 1110 µM	> 1110 µM	>1.9	> 1110 µM		
CCOCC(=O)O[C@H]1C[C@H]2[C@]3(C)C(=O)C[C@]4(C)[C@@H]([C@@](C)(O)C(=O)CCC(C)(C)OC(C)=O)[C@H](OC(=O)COCC)C[C@@]4(C)[C@@H]3C[C@H]3O[C@]32C(C)(C)[C@@H]1OC(=O)COCC	> 633 µM	> 633 µM	> 633 µM		> 633 µM		
CC(=O)O[C@H]1C[C@H]2[C@]3(C)C(=O)C[C@]4(C)[C@@H]([C@@](C)(O)C(=O)CCC(C)(C)OC(C)=O)[C@H](OC(C)=O)C[C@@]4(C)[C@@H]3C[C@@H](O)[C@@]2(OC(=O)c2cccc(Cl)c2)C(C)(C)[C@@H]1OC(C)=O	327 µM	> 1050 µM	178 µM	>3.2	> 1050 µM	>5.9	
COCC(=O)O[C@H]1C[C@H]2[C@]3(C)C(=O)C[C@]4(C)[C@@H]([C@@](C)(O)C(=O)CCC(C)(C)OC(C)=O)[C@H](OC(=O)COC)C[C@@]4(C)[C@@H]3C[C@@H](O)[C@@]2(OC(=O)c2cccc(Cl)c2)C(C)(C)[C@@H]1OC(=O)COC	> 1740 µM	> 1740 µM	> 1740 µM		> 1740 µM		
CCOCC(=O)O[C@H]1C[C@H]2[C@]3(C)C(=O)C[C@]4(C)[C@@H]([C@@](C)(O)C(=O)CCC(C)(C)OC(C)=O)[C@H](OC(=O)COCC)C[C@@]4(C)[C@@H]3C[C@@H](O)[C@@]2(OC(=O)c2cccc(Cl)c2)C(C)(C)[C@@H]1OC(=O)COCC	> 710 µM	> 710 µM	> 710 µM		> 710 µM		
CCOCC(=O)O[C@H]1C[C@@H]2C(=CC[C@@H]3[C@@]2(C)C(=O)C[C@]2(C)[C@@H]([C@@](C)(O)C(=O)CCC(C)(C)O)[C@H](OC(=O)COCC)C[C@@]32C)C(C)(C)[C@@H]1OC(=O)COCC	> 184 µM	84.6 µM	101 µM	<1	184 µM	1.8	2.2
CCOCC(=O)O[C@H]1C[C@@H]2C(=CC[C@@H]3[C@@]2(C)C(=O)C[C@]2(C)[C@@H]([C@@](C)(O)C(=O)CCC(C)(C)OC(=O)COCC)[C@H](OC(=O)COCC)C[C@@]32C)C(C)(C)[C@@H]1OC(=O)COCC	> 1450 µM	81.4 µM	225 µM		> 1450 µM	>6.4	>17.8
CC(C)(O)CCC(=O)[C@](C)(O)[C@H]1[C@H](O)C[C@@]2(C)[C@@H]3CC=C4[C@@H](C[C@H](O)[C@@H](O)C4(C)C)[C@]3(C)C(=O)C[C@]12C	> 60.6 µM	31.4 µM	> 60.6 µM	<1	60.6 µM	<1	1.9

Molecules with a lower IC50 [6], results first:

IC50 [5]	IC50 [6]	IC50 [7]	Structure (SMILES)	Ratio CC50/IC50 [1]	CC50 [2]	Ratio CC50/IC50 [3]	Ratio CC50/IC50 [4]
> 560 µM	10 µM	> 560 µM	CCOCC(=O)O[C@H]1C[C@@H]2C(=CC[C@@H]3[C@@]2(C)C(=O)C[C@]2(C)[C@@H]([C@@](C)(O)C(=O)CCC(C)(C)OC(C)=O)[C@H](OC(=O)COCC)C[C@@]32C)C(C)(C)[C@@H]1OC(=O)COCC		> 560 µM		>55.8
46.7 µM	9.8 µM	22.4 µM	CC(=O)O[C@H]1C[C@@H]2C(=CC[C@@H]3[C@@]2(C)C(=O)C[C@]2(C)[C@@H]([C@@](C)(O)C(=O)CCC(C)(C)OC(C)=O)[C@H](O)C[C@@]32C)C(C)(C)[C@@H]1OC(C)=O	11.7	546 µM	24.3	55.6
596 µM	7.2 µM	9.9 µM	CCC(=O)O[C@H]1C[C@@H]2C(=CC[C@@H]3[C@@]2(C)C(=O)C[C@]2(C)[C@@H]([C@@](C)(O)C(=O)CCC(C)(C)OC(C)=O)[C@H](O)C[C@@]32C)C(C)(C)[C@@H]1OC(=O)CC	>1	> 596 µM	>60	>83.4
30.9 µM	7.2 µM	24 µM	CC(=O)OC(C)(C)CCC(=O)[C@](C)(O)[C@H]1[C@H](O)C[C@@]2(C)[C@@H]3C[C@@H](O)[C@]4(OC(=O)c5cccc(Cl)c5)[C@@H](C[C@H](O)[C@@H](O)C4(C)C)[C@]3(C)C(=O)C[C@]12C	11.9	366 µM	15.3	50.9
> 12.4 µM	6.1 µM	> 12.4 µM	CCCC(=O)O[C@H]1C[C@@H]2C(=CC[C@@H]3[C@@]2(C)C(=O)C[C@]2(C)[C@@H]([C@@](C)(O)C(=O)CCC(C)(C)OC(C)=O)[C@H](O)C[C@@]32C)C(C)(C)[C@@H]1O	<1	12.4 µM	<1	2
14.4 µM	4.7 µM	15.6 µM	CCC(=O)O[C@H]1C[C@@H]2C(=CC[C@@H]3[C@@]2(C)C(=O)C[C@]2(C)[C@@H]([C@@](C)(O)C(=O)CCC(C)(C)OC(C)=O)[C@H](O)C[C@@]32C)C(C)(C)[C@@H]1O	8.7	126 µM	8.1	
> 6.3 µM	4.7 µM	> 6.3 µM	CCCC(=O)O[C@@H]1[C@@H](O)C[C@@H]2C(=CC[C@@H]3[C@@]2(C)C(=O)C[C@]2(C)[C@@H]([C@@](C)(O)C(=O)CCC(C)(C)OC(C)=O)[C@H](O)C[C@@]32C)C1(C)C	<1	6.3 µM	<1	1.3
17 µM	3.1 µM	18.4 µM	CCC(=O)O[C@@H]1[C@@H](O)C[C@@H]2C(=CC[C@@H]3[C@@]2(C)C(=O)C[C@]2(C)[C@@H]([C@@](C)(O)C(=O)CCC(C)(C)OC(C)=O)[C@H](O)C[C@@]32C)C1(C)C	5.9	100 µM	5.5	31.9
	0.49 µM	1570 µM	C[C@H](Cn1cnc2c(N)ncnc21)OCP(=O)(O)O [TENOFOVIR ANHYDROUS]	>1.5	> 1740 µM	>1.1	>3571.4
